Experimental data: ChEMBL document CHEMBL4689842, “EUbOPEN Chemogenomics Library wave 1” (2021)

Test system: Fibroblast
Assay: Multiplex assay against human fibroblast
Type: toxicity, cell-based
Summary of the method: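 With compound added, live cells were imaged on a CQ1 microscope at 37°C and 5% CO2; staining with Hoechst33342, BioTracker Green Microtubule Cytoskeleton Dye, MitoTracker Red and Annexin V Alexa Fluor 680 had been done at seeding. The CellPathfinder machine-learning gating scheme split cells into Hoechst high-intensity objects or normal cells, normal cells into healthy, pyknosed or fragmented nuclei, and pyknosed cells into mitotic or apoptotic. The tubulin, mitochondrial-mass and membrane-permeability phenotypes are per cents of healthy-nucleus cells.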

[1] = 12 h, 1 µM, compound concentration 1 uM, replicate 1
[2] = 12 h, 1 µM, compound concentration 1 uM, replicate 2
[3] = 12 h, 10 µM, compound concentration 10 uM, replicate 1
[4] = 12 h, 10 µM, compound concentration 10 uM, replicate 2
[5] = 24 h, 1 µM, compound concentration 1 uM, replicate 1
[6] = 24 h, 1 µM, compound concentration 1 uM, replicate 2
[7] = 24 h, 10 µM, compound concentration 10 uM, replicate 1
[8] = 24 h, 10 µM, compound concentration 10 uM, replicate 2
[9] = 48 h, 1 µM, compound concentration 1 uM, replicate 1
[10] = 48 h, 1 µM, compound concentration 1 uM, replicate 2
[11] = 48 h, 10 µM, compound concentration 10 uM, replicate 1
[12] = 48 h, 10 µM, compound concentration 10 uM, replicate 2

For `CN1CCC(=C2c3ccccc3CC(=O)c3sccc32)CC1.O=C(O)/C=C/C(=O)O` [KETOTIFEN FUMARATE], which “Population Apoptotic (%)” value [1] is on record?
The value was 61%.

What about the “Population Fragmented Nuclei (%)” value [1] of the same compound?
The value was 26%.

What about the “Population Healthy Nuclei (%)” value [1] of the same compound?
Its value is 41%.

What about the “Population Hoechst High Intensity Objects (%)” value [1] of the same compound?
Its value is 12%.

And the “Population Membrane Permeable-Phenotype (%)” value [1]?
Its value is 24%.

What about the “Population Mitochondria Different-Phenotype (%)” value [1] of the same compound?
Its value is 3%.

And the “Population Mitotic Cells (%)” value [1]?
The value was 38%.

And the “Population Normal (%)” value [1]?
Its value is 87%.

And the “Population Pyknosed Nuclei (%)” value [1]?
Its value is 32%.

What about the “Population Tubulin-Different-Phenotype (%)” value [1] of the same compound?
The value was 37%.

And the “Total Cell Count” value [1]?
The value was 149.

And the “Population Apoptotic (%)” value [2]?
The value was 75%.

And the “Population Fragmented Nuclei (%)” value [2]?
Its value is 6%.

And the “Population Healthy Nuclei (%)” value [2]?
The value was 87%.

What about the “Population Hoechst High Intensity Objects (%)” value [2] of the same compound?
Its value is 5%.

What about the “Population Membrane Permeable-Phenotype (%)” value [2] of the same compound?
Its value is 10%.

What about the “Population Mitochondria Different-Phenotype (%)” value [2] of the same compound?
The value was 12%.

And the “Population Mitotic Cells (%)” value [2]?
Its value is 25%.

And the “Population Normal (%)” value [2]?
The value was 94%.

What about the “Population Pyknosed Nuclei (%)” value [2] of the same compound?
Its value is 6%.

And the “Population Tubulin-Different-Phenotype (%)” value [2]?
The value was 9%.

And the “Total Cell Count” value [2]?
Its value is 56.

What about the “Population Apoptotic (%)” value [3] of the same compound?
Its value is 73%.

What about the “Population Fragmented Nuclei (%)” value [3] of the same compound?
The value was 21%.

What about the “Population Healthy Nuclei (%)” value [3] of the same compound?
The value was 51%.

And the “Population Hoechst High Intensity Objects (%)” value [3]?
Its value is 16%.

And the “Population Membrane Permeable-Phenotype (%)” value [3]?
Its value is 6%.

What about the “Population Mitochondria Different-Phenotype (%)” value [3] of the same compound?
The value was 23%.

And the “Population Mitotic Cells (%)” value [3]?
The value was 26%.

What about the “Population Normal (%)” value [3] of the same compound?
The value was 83%.

And the “Population Pyknosed Nuclei (%)” value [3]?
The value was 26%.

And the “Population Tubulin-Different-Phenotype (%)” value [3]?
Its value is 84%.

And the “Total Cell Count” value [3]?
Its value is 168.

And the “Population Apoptotic (%)” value [4]?
The value was 33%.

What about the “Population Fragmented Nuclei (%)” value [4] of the same compound?
Its value is 2%.

What about the “Population Healthy Nuclei (%)” value [4] of the same compound?
Its value is 75%.

And the “Population Hoechst High Intensity Objects (%)” value [4]?
The value was 1%.

What about the “Population Membrane Permeable-Phenotype (%)” value [4] of the same compound?
The value was 15%.

And the “Population Mitochondria Different-Phenotype (%)” value [4]?
Its value is 90%.

And the “Population Mitotic Cells (%)” value [4]?
The value was 66%.

What about the “Population Normal (%)” value [4] of the same compound?
The value was 98%.

What about the “Population Pyknosed Nuclei (%)” value [4] of the same compound?
The value was 22%.

What about the “Population Tubulin-Different-Phenotype (%)” value [4] of the same compound?
Its value is 95%.

What about the “Total Cell Count” value [4] of the same compound?
Its value is 67.

And the “Population Apoptotic (%)” value [5]?
The value was 63%.

What about the “Population Fragmented Nuclei (%)” value [5] of the same compound?
Its value is 25%.

What about the “Population Healthy Nuclei (%)” value [5] of the same compound?
The value was 45%.

And the “Population Hoechst High Intensity Objects (%)” value [5]?
The value was 12%.

What about the “Population Membrane Permeable-Phenotype (%)” value [5] of the same compound?
The value was 16%.

And the “Population Mitochondria Different-Phenotype (%)” value [5]?
The value was 6%.

And the “Population Mitotic Cells (%)” value [5]?
Its value is 36%.

What about the “Population Normal (%)” value [5] of the same compound?
Its value is 88%.

What about the “Population Pyknosed Nuclei (%)” value [5] of the same compound?
The value was 28%.

What about the “Population Tubulin-Different-Phenotype (%)” value [5] of the same compound?
Its value is 38%.

What about the “Total Cell Count” value [5] of the same compound?
The value was 150.

And the “Population Apoptotic (%)” value [6]?
Its value is 100%.

And the “Population Fragmented Nuclei (%)” value [6]?
The value was 8%.

And the “Population Healthy Nuclei (%)” value [6]?
The value was 86%.

And the “Population Hoechst High Intensity Objects (%)” value [6]?
The value was 7%.

What about the “Population Membrane Permeable-Phenotype (%)” value [6] of the same compound?
Its value is 9%.

And the “Population Mitochondria Different-Phenotype (%)” value [6]?
Its value is 10%.

What about the “Population Mitotic Cells (%)” value [6] of the same compound?
Its value is 0%.

And the “Population Normal (%)” value [6]?
Its value is 92%.

What about the “Population Pyknosed Nuclei (%)” value [6] of the same compound?
Its value is 5%.

And the “Population Tubulin-Different-Phenotype (%)” value [6]?
Its value is 4%.

And the “Total Cell Count” value [6]?
Its value is 64.

And the “Population Apoptotic (%)” value [7]?
Its value is 75%.

What about the “Population Fragmented Nuclei (%)” value [7] of the same compound?
The value was 33%.

And the “Population Healthy Nuclei (%)” value [7]?
Its value is 51%.

What about the “Population Hoechst High Intensity Objects (%)” value [7] of the same compound?
The value was 16%.

And the “Population Membrane Permeable-Phenotype (%)” value [7]?
The value was 17%.

And the “Population Mitochondria Different-Phenotype (%)” value [7]?
Its value is 28%.

What about the “Population Mitotic Cells (%)” value [7] of the same compound?
Its value is 25%.

What about the “Population Normal (%)” value [7] of the same compound?
The value was 83%.

What about the “Population Pyknosed Nuclei (%)” value [7] of the same compound?
The value was 15%.

And the “Population Tubulin-Different-Phenotype (%)” value [7]?
Its value is 83%.

What about the “Total Cell Count” value [7] of the same compound?
The value was 189.

And the “Population Apoptotic (%)” value [8]?
The value was 59%.

And the “Population Fragmented Nuclei (%)” value [8]?
The value was 6%.

What about the “Population Healthy Nuclei (%)” value [8] of the same compound?
The value was 66%.

And the “Population Hoechst High Intensity Objects (%)” value [8]?
Its value is 2%.

And the “Population Membrane Permeable-Phenotype (%)” value [8]?
The value was 22%.

And the “Population Mitochondria Different-Phenotype (%)” value [8]?
Its value is 98%.

And the “Population Mitotic Cells (%)” value [8]?
Its value is 40%.

And the “Population Normal (%)” value [8]?
The value was 97%.

What about the “Population Pyknosed Nuclei (%)” value [8] of the same compound?
Its value is 27%.

And the “Population Tubulin-Different-Phenotype (%)” value [8]?
The value was 88%.

What about the “Total Cell Count” value [8] of the same compound?
Its value is 80.

And the “Population Apoptotic (%)” value [9]?
The value was 61%.

What about the “Population Fragmented Nuclei (%)” value [9] of the same compound?
Its value is 34%.

And the “Population Healthy Nuclei (%)” value [9]?
Its value is 52%.

And the “Population Hoechst High Intensity Objects (%)” value [9]?
The value was 16%.

And the “Population Membrane Permeable-Phenotype (%)” value [9]?
The value was 20%.

And the “Population Mitochondria Different-Phenotype (%)” value [9]?
Its value is 2%.

What about the “Population Mitotic Cells (%)” value [9] of the same compound?
Its value is 38%.

And the “Population Normal (%)” value [9]?
The value was 83%.

And the “Population Pyknosed Nuclei (%)” value [9]?
The value was 12%.

And the “Population Tubulin-Different-Phenotype (%)” value [9]?
The value was 34%.

And the “Total Cell Count” value [9]?
The value was 170.

What about the “Population Apoptotic (%)” value [10] of the same compound?
The value was 40%.

And the “Population Fragmented Nuclei (%)” value [10]?
Its value is 28%.

And the “Population Healthy Nuclei (%)” value [10]?
The value was 64%.

And the “Population Hoechst High Intensity Objects (%)” value [10]?
Its value is 10%.

And the “Population Membrane Permeable-Phenotype (%)” value [10]?
The value was 18%.

And the “Population Mitochondria Different-Phenotype (%)” value [10]?
The value was 0%.

What about the “Population Mitotic Cells (%)” value [10] of the same compound?
Its value is 60%.

And the “Population Normal (%)” value [10]?
Its value is 89%.

What about the “Population Pyknosed Nuclei (%)” value [10] of the same compound?
The value was 6%.

And the “Population Tubulin-Different-Phenotype (%)” value [10]?
The value was 32%.

And the “Total Cell Count” value [10]?
Its value is 86.

What about the “Population Apoptotic (%)” value [11] of the same compound?
Its value is 87%.

What about the “Population Fragmented Nuclei (%)” value [11] of the same compound?
Its value is 41%.

And the “Population Healthy Nuclei (%)” value [11]?
Its value is 53%.

What about the “Population Hoechst High Intensity Objects (%)” value [11] of the same compound?
The value was 31%.

What about the “Population Membrane Permeable-Phenotype (%)” value [11] of the same compound?
The value was 16%.

What about the “Population Mitochondria Different-Phenotype (%)” value [11] of the same compound?
The value was 9%.

What about the “Population Mitotic Cells (%)” value [11] of the same compound?
The value was 12%.

What about the “Population Normal (%)” value [11] of the same compound?
The value was 68%.

What about the “Population Pyknosed Nuclei (%)” value [11] of the same compound?
Its value is 4%.

And the “Population Tubulin-Different-Phenotype (%)” value [11]?
The value was 68%.

And the “Total Cell Count” value [11]?
Its value is 260.

And the “Population Apoptotic (%)” value [12]?
Its value is 0%.

What about the “Population Fragmented Nuclei (%)” value [12] of the same compound?
Its value is 34%.

And the “Population Healthy Nuclei (%)” value [12]?
Its value is 64%.

And the “Population Hoechst High Intensity Objects (%)” value [12]?
The value was 23%.

And the “Population Membrane Permeable-Phenotype (%)” value [12]?
Its value is 13%.

And the “Population Mitochondria Different-Phenotype (%)” value [12]?
The value was 5%.

And the “Population Mitotic Cells (%)” value [12]?
Its value is 100%.

What about the “Population Normal (%)” value [12] of the same compound?
Its value is 76%.

What about the “Population Pyknosed Nuclei (%)” value [12] of the same compound?
The value was 1%.

And the “Population Tubulin-Different-Phenotype (%)” value [12]?
The value was 86%.

And the “Total Cell Count” value [12]?
Its value is 176.
